This note sets out measurements from ChEMBL document CHEMBL1121363, “DNA intercalating compounds as potential antitumor agents. 2. Preparation and properties of 7H-pyridocarbazole dimers” (1980).

Test [1] relates to Calf thymus DNA. Description: Displacement of ethidium from DNA of calf thymus at pH 5. Conditions: Bos taurus. The class given is nucleic-acid assay. Summed up: (§1)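 Ethidium dimer (6.4 × 10⁻⁷ M) pre-bound to calf thymus DNA (1.6 × 10⁻⁶ M base pairs), 24 h equilibration with competing dimer, 20 °C, in 0.2 M sodium acetate pH 5 or 0.1 M NaCl/0.1 M Tris-HCl pH 7.4. Fluorescence ex 540, em 610 nm. rf50 = ratio of total dimer to DNA base pairs displacing 50% of bound ethidium dimer.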

The test system of test [2] is Calf thymus DNA. Nature of the test: Displacement of ethidium from DNA of calf thymus at pH 7.4. Type of test: nucleic-acid assay. The following applies: Bos taurus. Summed up: as §1
The subject of test [3] is Calf thymus DNA. Description: Dimer binding constant for DNA of calf thymus at pH 5. Type of test: nucleic-acid assay. Conditions: Bos taurus. Summed up: (§2)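 Fluorimetric competition: calf thymus DNA (B = 1.6 × 10⁻⁶ M base pairs) with ethidium dimer (6.4 × 10⁻⁷ M) equilibrated 24 h with varied dimer concentrations, 20 °C. Buffers: 0.2 M sodium acetate pH 5, or 0.1 M NaCl/0.1 M Tris-HCl pH 7.4. Ex 540/em 610 nm. Displacement curve fitted to McGhee–von Hippel equations using n set by ethidium bromide competition, giving Kap.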

Test [4] has as its system Calf thymus DNA. Description: Dimer binding constant for DNA of calf thymus at pH 7.4. The class given is nucleic-acid assay. Conditions: Bos taurus. Summed up:
as §2

The test system of test [5] is Mus musculus. Nature of the test: Evaluated for the antitumor activity against L1210 Murine leukemia at optimum intraperitoneal dose 0.25 of the MTD.
In test [6] the test system is Mus musculus. Description: Evaluated for the antitumor activity against L1210 Murine leukemia at optimum intraperitoneal dose 0.5 of the MTD.
The subject of test [7] is Mus musculus. Nature of the test: Evaluated for the antitumor activity against L1210 Murine leukemia at optimum intraperitoneal dose 0.2 of the MTD.
Test [8] deals with Mus musculus. Description: Evaluated for the antitumor activity against L1210 Murine leukemia at optimum intraperitoneal dose 0.8 of the MTD.
The test system of test [9] is Mus musculus. Nature of the test: Evaluated for the antitumor activity against L1210 Murine leukemia at optimum intraperitoneal dose 0.4 of the MTD.

As usually defined, the T/C is the ratio of treated to control.

In the case of `COc1ccc2c(c1)c1c3c[n+](CCN4CCCCC4)ccc3ccc1n2C`, the rf50 was determined as 9.5 in the test with Calf thymus DNA [1] and 20 in the test on Calf thymus DNA [2]. The K app in the test on Calf thymus DNA [3] was 1.8e+06; in the test with Calf thymus DNA [4] it was 300000.

Regarding `COc1ccc2[nH]c3ccc4cc[n+](CCN(C)CCCCCN(C)CC[n+]5ccc6ccc7[nH]c8ccc(OC)cc8c7c6c5)cc4c3c2c1`, the rf50 came out at 0.8 with Calf thymus DNA [1] and 8.4 with Calf thymus DNA [2]. The K app with Calf thymus DNA [3] was found to be 1e+08; in the test on Calf thymus DNA [4], 8e+06.

With `Oc1ccc2[nH]c3ccc4c[n+](CCN5CCC(C6CCN(CC[n+]7ccc8c(ccc9[nH]c%10ccc(O)cc%10c98)c7)CC6)CC5)ccc4c3c2c1`, the rf50 worked out at 0.5 with Calf thymus DNA [1] and 13 with Calf thymus DNA [2]. Also, the figures for the K app with Calf thymus DNA [3] and with Calf thymus DNA [4] were 2e+08 and 500000, respectively.

In the case of `Cc1c2cc[n+](CCN3CCC(C4CCN(CC[n+]5ccc6c(C)c7[nH]c8ccc(O)cc8c7c(C)c6c5)CC4)CC3)cc2c(C)c2c1[nH]c1ccc(O)cc12`, the results for the K app in the test on Calf thymus DNA [3] and with Calf thymus DNA [4] were 1e+08 and 1e+06, respectively.

Take `COc1ccc2[nH]c3ccc4cc[n+](CCN5CCC(C6CCN(CC[n+]7ccc8ccc9[nH]c%10ccc(OC)cc%10c9c8c7)CC6)CC5)cc4c3c2c1.[Cl-].[Cl-]` [DITERCALINIUM CHLORIDE]: the results for the rf50 with Calf thymus DNA [1] and in the test on Calf thymus DNA [2] were 0.32 and 0.96, respectively. Moreover, the K app turned out to be 5e+08 in the test on Calf thymus DNA [3] and 1e+07 in the test on Calf thymus DNA [4]. In the test on Mus musculus [5], this compound displayed a T/C of 216%.

In the case of `[Cl-].[Cl-].c1ccc2c(c1)[nH]c1ccc3cc[n+](CCN4CCC(C5CCN(CC[n+]6ccc7ccc8[nH]c9ccccc9c8c7c6)CC5)CC4)cc3c12`, the rf50 worked out at 0.4 with Calf thymus DNA [1] and 1.4 in the test with Calf thymus DNA [2]. Besides, the T/C with Mus musculus [6] was determined as 121%. The figures for the K app in the test on Calf thymus DNA [3] and in the test on Calf thymus DNA [4] were 3e+08 and 5e+06, respectively.

Take `COc1ccc2[nH]c3c(C)c4cc[n+](CCN5CCC(C6CCN(CC[n+]7ccc8c(C)c9[nH]c%10ccc(OC)cc%10c9c(C)c8c7)CC6)CC5)cc4c(C)c3c2c1`: the K app in the test on Calf thymus DNA [3] was determined as 2e+08; in the test on Calf thymus DNA [4] it was 1e+06.

As for `COc1ccc2[nH]c3ccc4cc[n+](CCCCCCCCCC[n+]5ccc6ccc7[nH]c8ccc(OC)cc8c7c6c5)cc4c3c2c1.[Br-].[Br-]`, the figures for the rf50 in the test on Calf thymus DNA [1] and with Calf thymus DNA [2] were 2.4 and 3, respectively. The compound also displayed a T/C with Mus musculus [6] of 124%. Further, the K app in the test with Calf thymus DNA [3] and in the test with Calf thymus DNA [4] was 3e+06 each time.

For the compound `COc1ccc2[nH]c3ccc4c[n+](CCN5CCC(C6CCN(CC[n+]7ccc8c(ccc9[nH]c%10ccc(OC)cc%10c98)c7)CC6)CC5)ccc4c3c2c1.[Cl-].[Cl-]`, the rf50 with Calf thymus DNA [1] was 0.32; in the test on Calf thymus DNA [2], 3.4. In the test with Mus musculus [7], this compound had a T/C of 130%. In addition, the figures for the K app in the test with Calf thymus DNA [3] and in the test on Calf thymus DNA [4] were 5e+08 and 3e+06, respectively.

For `COc1ccc2c(c1)c1c3c[n+](CCN4CCC(C5CCN(CC[n+]6ccc7ccc8c(c7c6)c6cc(OC)ccc6n8C)CC5)CC4)ccc3ccc1n2C.[Cl-].[Cl-]`, the results for the rf50 with Calf thymus DNA [1] and with Calf thymus DNA [2] were 0.4 and 0.72, respectively. In addition, the K app in the test with Calf thymus DNA [3] turned out to be 3e+08; in the test with Calf thymus DNA [4] it was 2e+07. Also, the T/C with Mus musculus [8] was determined as 155%.

As to `COc1ccc2[nH]c3ccc4cc[n+](CCN5CCC(CCCC6CCN(CC[n+]7ccc8ccc9[nH]c%10ccc(OC)cc%10c9c8c7)CC6)CC5)cc4c3c2c1`, the figures for the rf50 in the test with Calf thymus DNA [1] and in the test on Calf thymus DNA [2] were 0.25 and 2.24, respectively. The K app with Calf thymus DNA [3] is 1e+09; in the test with Calf thymus DNA [4] it was 4e+06.

As for `COc1ccc2[nH]c3ccc4cc[n+](CC(O)CN5CCC(C6CCN(CC(O)C[n+]7ccc8ccc9[nH]c%10ccc(OC)cc%10c9c8c7)CC6)CC5)cc4c3c2c1` (stereo not drawn), the rf50 in the test on Calf thymus DNA [1] stood at 0.24; with Calf thymus DNA [2], 0.72. Also, the K app with Calf thymus DNA [3] is 1e+09; with Calf thymus DNA [4], 2e+07.

Regarding `Oc1ccc2[nH]c3ccc4cc[n+](CCN5CCC(C6CCN(CC[n+]7ccc8ccc9[nH]c%10ccc(O)cc%10c9c8c7)CC6)CC5)cc4c3c2c1.[Cl-].[Cl-]`, the rf50 in the test with Calf thymus DNA [1] is 0.32; with Calf thymus DNA [2], 1.2. Further, the K app with Calf thymus DNA [3] was determined as 5e+08; with Calf thymus DNA [4], 1e+07. Moreover, the T/C in the test on Mus musculus [9] was found to be 157%.

Regarding `COc1ccc2c(c1)c1c3cc[n+](CCN4CCC(C5CCN(CC[n+]6ccc7c(ccc8c7c7cc(OC)ccc7n8C)c6)CC5)CC4)cc3ccc1n2C`, the rf50 in the test with Calf thymus DNA [1] is 0.32; in the test on Calf thymus DNA [2], 1.2. In addition, the figures for the K app in the test on Calf thymus DNA [3] and with Calf thymus DNA [4] were 5e+08 and 6e+06, respectively.
